Assay [1] addresses T1, Phosphotyrosine protein phosphatase ptpB (Mycobacterium bovis (strain BCG / Pasteur 1173P2)) (UniProt A0A0H3M0T0).
T1 sequence (whole entry): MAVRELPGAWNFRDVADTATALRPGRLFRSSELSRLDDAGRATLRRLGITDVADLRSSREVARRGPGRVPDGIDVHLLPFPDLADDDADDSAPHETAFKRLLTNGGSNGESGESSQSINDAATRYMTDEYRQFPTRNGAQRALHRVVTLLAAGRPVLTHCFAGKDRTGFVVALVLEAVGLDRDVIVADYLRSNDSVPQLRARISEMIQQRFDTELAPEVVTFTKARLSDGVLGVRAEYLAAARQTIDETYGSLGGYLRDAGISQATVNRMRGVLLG
Kind of assay: Inhibition of Mycobacterium bovis BCG Pasteur ptpB infected in mouse J774A.1 cells assessed as reduction in intracellular bacterial burden at 10 to 120 uM after 72 hrs post infection relative to DMSO-treated control. The note with it: Mycobacterium tuberculosis variant bovis BCG. It counts as cell-based. The method in brief: (§1)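 J774A.1 mouse macrophages in DMEM with 10% heat-inactivated FBS, seeded at 2 × 10^3/well overnight. Pretreated with inhibitor in DMSO or DMSO alone, then infected with BCG Pasteur at MOI 10:1 for 4 h and washed (time 0). Medium and inhibitor renewed at 24 h. Cells lysed in 0.05% Tween 80 at 72 h; CFU counted on 7H10 after 3 weeks. Triplicate, ≥3 experiments.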

Assay [2] concerns the target T1, Phosphotyrosine protein phosphatase ptpB (Mycobacterium bovis (strain BCG / Pasteur 1173P2)). Kind of assay: Inhibition of Mycobacterium bovis BCG Pasteur ptpB infected in mouse J774A.1 cells assessed as reduction in intracellular bacterial burden at 10 to 120 uM after 24 hrs post infection. Particulars: Mycobacterium tuberculosis variant bovis BCG. In kind it is cell-based. The method in brief: as §1

The target is the same in assay [3]. The assay can be described thus: Inhibition of Mycobacterium bovis BCG Pasteur ptpB infected in mouse J774A.1 cells assessed as reduction in intracellular bacterial burden at 5 uM after 72 hrs post infection in presence of rifampicin. In kind it is cell-based. Particulars: Mycobacterium tuberculosis variant bovis BCG. The method in brief: as §1
Assay [4] addresses T2, Phosphotyrosine protein phosphatase (Mycobacterium tuberculosis) (UniProt A0A045ISB3).
T2 sequence (whole entry): T1 sequence (whole entry) with G105D
The assay can be described thus: Inhibition of multi-drug resistant Mycobacterium tuberculosis Beijing-W_565 ptpB infected in human THP1 cells assessed as reduction in intracellular bacterial burden at 20 to 100 uM after 72 hrs post infection relative to DMSO-treated control. It counts as cell-based. The gist of the method: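 PMA-differentiated THP1 cells (1 × 10^6/well) in RPMI with 10% FBS. Inhibitor (0, 20 or 80 μM in DMSO) added, then infected with thawed M. tuberculosis at MOI 1:1 for 3 h and washed 4 times. Medium and inhibitor renewed at 24 h. Cells lysed in 0.05% SDS at 72 h; CFU plated in duplicate and counted after 3 weeks. Triplicate.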

The target in assay [5] is T1, Phosphotyrosine protein phosphatase ptpB (Mycobacterium bovis (strain BCG / Pasteur 1173P2)). The assay can be described thus: Inhibition of Mycobacterium bovis BCG Pasteur ptpB infected in mouse J774A.1 cells assessed as reduction in intracellular bacterial burden at 5 uM after 72 hrs post infection in presence of isoniazid. It counts as cell-based. Particulars: Mycobacterium tuberculosis variant bovis BCG. The method in brief: as §1

Assay [6] shares this target. Kind of assay: Inhibition of Mycobacterium bovis BCG Pasteur ptpB infected in mouse J774A.1 cells assessed as reduction in intracellular bacterial burden up to 500 uM after 72 hrs post infection relative to treated-DMSO control. It counts as cell-based. The note with it: Mycobacterium tuberculosis variant bovis BCG. The gist of the method:
as §1

The test system of assay [7] is Mycobacterium tuberculosis variant bovis BCG. Kind of assay: Antibacterial activity against Mycobacterium bovis BCG Pasteur assessed as reduction in extracellular growth at 80 uM. In kind it is functional, organism-based.
In assay [8] the target is T2, Phosphotyrosine protein phosphatase (Mycobacterium tuberculosis). Kind of assay: Inhibition of multi-drug resistant Mycobacterium tuberculosis Beijing-W_565 ptpB infected in human THP1 cells assessed as reduction in intracellular bacterial burden at 20 to 80 uM after 72 hrs post infection relative to DMSO-treated control. In kind it is cell-based. The method in brief: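 THP1 cells (1 × 10^6/well) were PMA-treated overnight. Inhibitor (20 or 80 μM, in DMSO) was added in RPMI with 10% FBS before infection with thawed bacteria at MOI 1:1. Washed four times after 3 h; inhibitor re-added at 24 h. At 72 h, cells lysed in 0.05% SDS and CFU plated (duplicate 10-fold dilutions, 7H10, 3 weeks); triplicates.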

Assay [9] addresses T1, Phosphotyrosine protein phosphatase ptpB (Mycobacterium bovis (strain BCG / Pasteur 1173P2)). Kind of assay: Inhibition of Mycobacterium bovis BCG Pasteur ptpB infected in mouse J774A.1 cells assessed as reduction in intracellular bacterial burden at 80 uM after 72 hrs post infection. It counts as cell-based. Particulars: Mycobacterium tuberculosis variant bovis BCG. The method in brief: as §1

Assay [10] has as its system Mycobacterium tuberculosis variant bovis BCG. Kind of assay: Antibacterial activity against Mycobacterium bovis BCG Pasteur infected in mouse J774A.1 cells assessed as reduction in bacterial burden at 0.1 ug/ml after 72 hrs post infection relative to control. It counts as functional. On the set-up: scale not given: the % may be the effect or the level left. The method in brief: as §1

The test system is the same in assay [11]. Kind of assay: Antibacterial activity against Mycobacterium bovis BCG Pasteur infected in mouse J774A.1 cells assessed as reduction in bacterial burden at 0.3 ug/ml after 72 hrs post infection relative to control. It counts as functional. Details: scale not given: the % may be the effect or the level left. The gist of the method:
as §1

Residue numbers refer to the chain shown, from its start. The source made the active and inactive calls. The calls are words filed in the database; no cut-off is given here.

As usually defined, the inhibition is the drop in the measured response relative to a control, in per cent. For the compound `O=C(O)c1noc(-c2ccccc2)c1-c1cccc(-c2cc(Cl)c(O)c(Cl)c2)c1`, the inhibition in assay [1] lay within 81 to 87%. Also, in assay [2], the inhibition entry is “Active”.

For `Cc1onc(C(=O)O)c1-c1cccc(-c2cc(Cl)c(O)c(Cl)c2)c1`, the inhibition is over 93% in assay [3], under 74% in assay [4], over 93% in assay [5] and under 84% in assay [6]. In addition, the outcome in assay [7] was inactive.

As to `COC(=O)c1c(O)cccc1OC/C=C/c1cccc(-c2cc(C(=O)O)no2)c1` [ISOXAZOLECARBOXYLIC ACID], the inhibition entry in assay [8] was “Active”.

In the case of `O=C(O)c1noc(-c2ccccc2)c1-c1cccc(-c2ccc(O)c(Cl)c2)c1`, in [1], the inhibition was in the range of 81 to 87%. Also, the inhibition entry in assay [2] and in assay [9] was “Active” each time.

Turning to `NNC(=O)c1ccncc1` [ISONIAZID], the Activity in assay [10] is reported as under 25%.

For the compound `O=C(O)c1noc(-c2ccccc2)c1-c1cccc(-c2ccc(O)cc2)c1`, the inhibition in assay [1] lay within 81 to 87%. Moreover, the inhibition result in assay [2] and in [9] was “Active” throughout.

Consider `O=C(O)c1noc(-c2ccccc2)c1-c1cccc(-c2ccc(O)c(F)c2)c1`, for which the inhibition in [1] is 81 to 87%. For the same compound, the inhibition entry in assay [2] and in [9] was “Active” in each case.

`CO[C@H]1/C=C/O[C@@]2(C)Oc3c(C)c(O)c4c(O)c(c(/C=N/N5CCN(C)CC5)c(O)c4c3C2=O)NC(=O)/C(C)=C\C=C\[C@H](C)[C@H](O)[C@@H](C)[C@@H](O)[C@@H](C)[C@H](OC(C)=O)[C@@H]1C` [RIFAMPIN]: the Activity in assay [11] is on record as under 25%.

In the case of `O=C(O)c1noc(-c2ccccc2)c1-c1cccc(-c2cc(Cl)c(O)c([N+](=O)[O-])c2)c1`, the inhibition in assay [1] lay in the range of 81 to 87%. In addition, the inhibition result in [2] and in assay [9] was “Active” in each case.

For the origin of these results see ChEMBL document CHEMBL4196176, “Structure-Based Design of MptpB Inhibitors That Reduce Multidrug-Resistant Mycobacterium tuberculosis Survival and Infection Burden in Vivo” (J Med Chem, 2018).
